Reference: ChEMBL document CHEMBL4371071, “Muscarinic agonist, (±)-quinuclidin-3-yl-(4-fluorophenethyl)(phenyl)carbamate: High affinity, but low subtype selectivity for human M1 - M5 muscarinic acetylcholine receptors” (Bioorg Med Chem Lett, 2019)

Assays:
[1] = target: T1, Muscarinic acetylcholine receptor M5 (Homo sapiens) (UniProt P08912); assay: Displacement of [3H]NMS from human M5 AChR expressed in CHO cell membranes at 100 uM after 1 to 2 hrs by liquid scintillation spectrometry method relative to control
T1 sequence (whole entry): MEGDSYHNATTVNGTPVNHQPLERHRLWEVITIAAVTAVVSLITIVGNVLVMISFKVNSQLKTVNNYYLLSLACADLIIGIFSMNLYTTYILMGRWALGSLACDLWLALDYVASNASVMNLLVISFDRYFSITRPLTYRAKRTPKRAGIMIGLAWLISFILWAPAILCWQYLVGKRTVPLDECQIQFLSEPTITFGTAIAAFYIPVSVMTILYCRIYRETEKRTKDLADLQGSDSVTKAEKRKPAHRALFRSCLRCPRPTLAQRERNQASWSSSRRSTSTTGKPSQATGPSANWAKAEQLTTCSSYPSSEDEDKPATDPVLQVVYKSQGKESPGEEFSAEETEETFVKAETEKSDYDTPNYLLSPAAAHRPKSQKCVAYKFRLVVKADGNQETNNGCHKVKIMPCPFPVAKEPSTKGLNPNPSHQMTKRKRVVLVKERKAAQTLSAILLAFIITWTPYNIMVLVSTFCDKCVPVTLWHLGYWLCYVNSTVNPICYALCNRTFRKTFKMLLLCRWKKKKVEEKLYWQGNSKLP
How it was run: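 CHO membranes expressing human M5 (10 µg protein/well) with 0.3 nM [3H]NMS and analog (1 nM–100 µM) in 50 mM Tris-HCl pH 7.4, 2 h at 25 °C. […] Filtered on GF/B, counted by scintillation. IC50 converted to Ki; three independent experiments in duplicate.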

[2] = target: T2, Muscarinic acetylcholine receptor M1 (Homo sapiens, UniProt P11229); assay: Displacement of [3H]NMS from human M1 AChR expressed in CHO cell membranes after 1 to 2 hrs by liquid scintillation spectrometry method; assay type: cell-based
T2 sequence (P11229 whole entry): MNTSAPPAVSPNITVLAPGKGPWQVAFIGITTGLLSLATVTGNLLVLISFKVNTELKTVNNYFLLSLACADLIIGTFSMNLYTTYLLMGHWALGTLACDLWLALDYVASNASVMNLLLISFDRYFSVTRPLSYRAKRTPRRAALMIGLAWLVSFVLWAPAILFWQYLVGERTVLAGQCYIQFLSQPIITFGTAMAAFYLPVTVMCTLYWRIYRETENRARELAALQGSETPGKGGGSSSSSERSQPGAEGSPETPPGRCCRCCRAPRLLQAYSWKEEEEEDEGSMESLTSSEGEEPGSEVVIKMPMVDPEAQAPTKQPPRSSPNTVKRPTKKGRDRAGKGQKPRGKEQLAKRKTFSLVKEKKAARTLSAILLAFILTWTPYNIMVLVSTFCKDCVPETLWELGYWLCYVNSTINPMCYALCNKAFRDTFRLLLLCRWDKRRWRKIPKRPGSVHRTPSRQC

Homo sapiens [3] = species on record: Homo sapiens; assay: Selectivity ratio of Ki for displacement of [3H]NMS from human M1 AChR expressed in CHO cell membranes to Ki for displacement of [3H]NMS from human M5 AChR expressed in CHO cell membranes
[4] = target: T3, Muscarinic acetylcholine receptor M3 (Homo sapiens, UniProt P20309); settings: CHO, at 100 µM
Target sequence in this assay (P20309 whole entry, looked up): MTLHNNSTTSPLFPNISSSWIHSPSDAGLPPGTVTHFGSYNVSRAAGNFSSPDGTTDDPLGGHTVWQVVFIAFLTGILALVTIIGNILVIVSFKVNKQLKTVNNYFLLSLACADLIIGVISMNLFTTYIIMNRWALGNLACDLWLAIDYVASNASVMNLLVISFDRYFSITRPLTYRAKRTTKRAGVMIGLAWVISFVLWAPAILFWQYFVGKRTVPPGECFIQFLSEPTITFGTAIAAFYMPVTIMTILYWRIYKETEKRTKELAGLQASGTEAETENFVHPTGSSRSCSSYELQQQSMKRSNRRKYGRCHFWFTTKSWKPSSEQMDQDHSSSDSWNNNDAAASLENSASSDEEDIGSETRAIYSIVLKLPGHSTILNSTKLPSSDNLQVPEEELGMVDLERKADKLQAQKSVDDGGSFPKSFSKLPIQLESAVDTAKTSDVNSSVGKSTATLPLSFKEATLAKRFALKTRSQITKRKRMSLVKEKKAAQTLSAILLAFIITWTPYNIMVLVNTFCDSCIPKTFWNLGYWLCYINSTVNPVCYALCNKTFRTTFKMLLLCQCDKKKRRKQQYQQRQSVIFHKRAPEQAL

[5] = target: T4, Muscarinic acetylcholine receptor M1 (Homo sapiens) (UniProt P11229); settings: CHO, at 100 µM
T4 sequence (whole entry): T2 sequence (P11229 whole entry)

[6] = target: T3, Muscarinic acetylcholine receptor M3; assay: Displacement of [3H]NMS from human M3 AChR expressed in CHO cell membranes after 1 to 2 hrs by liquid scintillation spectrometry method; assay type: cell-based
Target sequence in this assay (P20309 whole entry): as the sequence (P20309 whole entry, looked up) above

[7] = target: T5, Muscarinic acetylcholine receptor M5 (Homo sapiens, UniProt P08912); assay: Displacement of [3H]NMS from human M5 AChR expressed in CHO cell membranes after 1 to 2 hrs by liquid scintillation spectrometry method
T5 sequence (P08912 whole entry): T1 sequence (whole entry)
How it was run: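 CHO membranes expressing human M5 (10 µg protein/well) with 0.3 nM [3H]NMS and analog (1 nM–100 µM) in 50 mM Tris-HCl pH 7.4, 2 h at 25 °C. Filtered on GF/B, counted by scintillation. IC50 converted to Ki; three independent experiments in duplicate.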

[8] = target: T6, Muscarinic acetylcholine receptor M2 (Homo sapiens) (UniProt P08172); assay: Displacement of [3H]NMS from human M2 AChR expressed in CHO cell membranes at 100 uM after 1 to 2 hrs by liquid scintillation spectrometry method relative to control
T6 sequence (whole entry): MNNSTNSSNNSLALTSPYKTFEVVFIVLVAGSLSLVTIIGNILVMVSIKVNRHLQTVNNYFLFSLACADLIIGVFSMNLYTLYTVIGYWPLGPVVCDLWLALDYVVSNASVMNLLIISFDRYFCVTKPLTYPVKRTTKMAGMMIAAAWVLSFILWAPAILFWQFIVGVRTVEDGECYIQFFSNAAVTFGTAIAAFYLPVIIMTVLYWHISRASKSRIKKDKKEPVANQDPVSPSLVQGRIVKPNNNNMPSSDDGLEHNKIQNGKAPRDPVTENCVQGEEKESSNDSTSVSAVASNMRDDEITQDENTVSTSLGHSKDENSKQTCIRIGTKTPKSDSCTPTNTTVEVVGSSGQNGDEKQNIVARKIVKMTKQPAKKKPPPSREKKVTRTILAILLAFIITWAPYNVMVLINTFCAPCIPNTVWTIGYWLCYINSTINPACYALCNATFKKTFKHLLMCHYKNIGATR
How it was run: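 CHO membranes expressing the human subtype (20 µg protein/well) with 0.3 nM [3H]NMS and analog (1 nM–100 µM) in 50 mM Tris-HCl pH 7.4, 2 h at 25 °C. Filtered on GF/B, washed, counted by scintillation. IC50 taken from curves to give Ki; three independent experiments in duplicate.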

[9] = target: T7, Muscarinic acetylcholine receptor M2 (Homo sapiens, UniProt P08172); assay: Displacement of [3H]NMS from human M2 AChR expressed in CHO cell membranes after 1 to 2 hrs by liquid scintillation spectrometry method
T7 sequence (P08172 whole entry): T6 sequence (whole entry)
How it was run: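 CHO membranes expressing the human subtype (20 µg protein/well) with 0.3 nM [3H]NMS and analog (1 nM–100 µM) in 50 mM Tris-HCl pH 7.4, 2 h at 25 °C. […] Filtered on GF/B, washed, counted by scintillation. IC50 taken from curves to give Ki; three independent experiments in duplicate.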

Homo sapiens [10] = species on record: Homo sapiens; assay: Selectivity ratio of Ki for displacement of [3H]NMS from human M2 AChR expressed in CHO cell membranes to Ki for displacement of [3H]NMS from human M3 AChR expressed in CHO cell membranes

| Compound | Imax [1] [%] | Ki [2] [nM] | Ratio Ki (Homo sapiens [3]) | Imax [4] [%] | Imax [5] [%] | Ki [6] [nM] | Ki [7] [nM] | Imax [8] [%] | Ki [9] [nM] | Ratio Ki (Homo sapiens [10]) |
| --- | --- | --- | --- | --- | --- | --- | --- | --- | --- | --- |
| COc1ccc(CCCOC(=O)N(c2ccccc2)C2CN3CCC2CC3)cc1F (stereo not drawn) | 99.4 | 430 | 1.7 | 99.8 | 100 | 250 | 260 |  |  |  |
| COc1ccc(CCCOC(=O)N(c2ccccc2)C2CN3CCC2CC3)cc1 (stereo not drawn) | 99.5 | 590 | 0.9 | 96.8 | 98.5 | 390 | 640 |  |  |  |
| COc1ccc(COC(=O)N(c2ccccc2)C2CN3CCC2CC3)cc1 (stereo not drawn) | 97.1 | 710 | 1.5 | 95.7 | 97.9 | 1150 | 470 |  |  |  |
| O=C(OCCc1ccccc1)N(c1ccccc1)C1CN2CCC1CC2 (stereo not drawn) | 96.9 | 790 | 3 | 99.1 | 88.5 | 300 | 260 |  |  |  |
| O=C(OCc1ccc2c(c1)OCO2)N(c1ccccc1)C1CN2CCC1CC2 (stereo not drawn) | 99.7 | 30 | 0.8 | 99.9 | 100 | 19 | 40 | 99.4 | 30 | 1.7 |
| COc1ccc(CCN(C(=O)OC2CCN(C)CC2)c2ccccc2)cc1 | 99.7 | 280 | 1.5 | 99.7 | 99.8 | 570 | 190 |  |  |  |
| CN1CCC(OC(=O)N(CCc2ccc(F)cc2)c2ccccc2)CC1 | 100 | 70 | 1.2 | 100 | 100 | 140 | 60 |  |  |  |
| O=C(OCc1ccc(Cl)c(Cl)c1)N(c1ccccc1)C1CN2CCC1CC2 (stereo not drawn) | 98.6 | 60 | 0.9 | 95.8 | 100 | 70 | 60 | 97.5 | 220 | 3.3 |
| COc1ccc(CCN(C(=O)OC2C[C@H]3CC[C@H](C2)N3C)c2ccccc2)cc1 (stereo partly drawn) | 97.9 | 350 | 1.5 | 98.9 | 99.7 | 270 | 240 |  |  |  |
| O=C(OCCc1ccc(Cl)c(Cl)c1)N(c1ccccc1)C1CN2CCC1CC2 (stereo not drawn) | 98.8 | 370 | 4.5 | 99.8 | 99.9 | 260 | 80 |  |  |  |
| CN1CCCC(OC(=O)N(CCc2ccc(F)cc2)c2ccccc2)C1 (stereo not drawn) | 99.9 | 120 | 0.8 | 99 | 99.9 | 350 | 150 |  |  |  |
| COc1ccc(CCOC(=O)N(c2ccccc2)C2CN3CCC2CC3)cc1OC (stereo not drawn) | 94 | 6980 | 2 | 85.9 | 90.6 | 2760 | 3490 |  |  |  |
| COc1ccc(CCCOC(=O)N(c2ccccc2)C2CN3CCC2CC3)cc1OC (stereo not drawn) | 99 | 1460 | 0.9 | 96.3 | 97.1 | 1560 | 1610 |  |  |  |
| O=C(OCCCc1ccc(F)c(F)c1)N(c1ccccc1)C1CN2CCC1CC2 (stereo not drawn) | 99.4 | 300 | 3 | 99.5 | 100 | 220 | 100 |  |  |  |
| COc1ccc(COC(=O)N(c2ccccc2)C2CN3CCC2CC3)cc1OC (stereo not drawn) | 98.7 | 770 | 1.4 | 95.4 | 96.8 | 1020 | 550 |  |  |  |
| COc1ccc(CCN(C(=O)OC2CCCN(C)C2)c2ccccc2)cc1 (stereo not drawn) | 97.7 | 690 | 0.7 | 96.2 | 98.6 | 1320 | 1050 |  |  |  |
| COc1ccc(CCN(C(=O)OC2C[C@H]3CC[C@H](C2)N3C)c2ccccc2)cc1OC (stereo partly drawn) | 95.9 | 1870 | 1.4 | 88.8 | 95.3 | 2800 | 1370 |  |  |  |
| COc1ccc(CCN(C(=O)OC2CCN(C)CC2)c2ccccc2)cc1OC | 96.5 | 770 | 2 | 96.6 | 99 | 1280 | 380 |  |  |  |
| Cc1ccc(CCCOC(=O)N(c2ccccc2)C2CN3CCC2CC3)cc1F (stereo not drawn) | 99.9 | 200 | 1.5 | 100 | 100 | 130 | 130 |  |  |  |
| O=C(OCCc1ccc2c(c1)OCO2)N(c1ccccc1)C1CN2CCC1CC2 (stereo not drawn) | 97.1 | 630 | 2.6 | 98 | 99.6 | 290 | 240 |  |  |  |
| COc1ccc(CCOC(=O)N(c2ccccc2)C2CN3CCC2CC3)cc1 (stereo not drawn) | 98.9 | 760 | 3.3 | 99.3 | 98.4 | 420 | 230 |  |  |  |
| COc1ccc(CCN(C(=O)OC2CCCN(C)C2)c2ccccc2)cc1OC (stereo not drawn) | 89.2 | 4300 | 1 | 85.6 | 94.3 | 4360 | 4490 |  |  |  |
| O=C(OCCCc1ccccc1)N(c1ccccc1)C1CN2CCC1CC2 (stereo not drawn) | 95.7 | 780 | 3 | 98.9 | 99.1 | 550 | 260 |  |  |  |
| CN1[C@@H]2CC[C@H]1C[C@@H](OC(=O)C(CO)c1ccccc1)C2 (stereo partly drawn) | 96.7 |  |  |  |  |  |  |  |  |  |
